Experimental data as given in ChEMBL document CHEMBL3853342, “Design, synthesis and biological evaluation of novel benzo-α-pyrone containing piperazine derivatives as potential BRAFV600E inhibitors” (Bioorg Med Chem Lett, 2016).
Calls of active or inactive are those of the source. The rule behind the calls is not given here.

Key:
[1] = Cell cycle arrest in human WM266.4 cells assessed as accumulation at S phase at 2 uM after 24 hrs by propidium iodide staining based FACS analysis (reference value: 29.03 %); assay type: functional; details: WM 266-4
How it was run: (§1)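 WM266-4 (BRAF V600E melanoma) cells exposed to 0, 2, 4 or 8 µM for 24 h. Cell-cycle distribution by flow cytometry, with G1, S and G2/M fractions gated. Three independent experiments.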

WM 266-4 [2] = experiment: Induction of apoptosis in human WM266.4 cells assessed as late apoptotic cells at 4 uM after 24 hrs by Annexin V-FITC/propidium iodide based flow cytometric analysis (reference value: 5.04 %); assay type: functional
How it was run: (§2)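 Apoptosis in WM266-4 (BRAF V600E) cells after 24 h at 0, 2, 4 or 8 µM, by Annexin V-FITC/PI dual staining and flow cytometry. Percentages of apoptotic cells were calculated. Three independent experiments.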

[3] = Cell cycle arrest in human WM266.4 cells assessed as accumulation at G0/G1 phase at 8 uM after 12 hrs by propidium iodide staining based FACS analysis (reference value: 64.70 %); details: WM 266-4
[4] = Cell cycle arrest in human WM266.4 cells assessed as accumulation at G2/M phase at 8 uM after 24 hrs by propidium iodide staining based FACS analysis (reference value: 14.39 %); assay type: functional; details: WM 266-4; how it was run: as §1
WM 266-4 [5] = experiment: Induction of apoptosis in human WM266.4 cells assessed as viable cells at 4 uM after 24 hrs by Annexin V-FITC/propidium iodide based flow cytometric analysis (reference value: 92.9 %); assay type: functional; details: WM 266-4, 24 h, read-out: Activity; how it was run: as §2
[6] = Antiproliferative activity against human WM266.4 cells harboring BRAF V600E mutant assessed as cell growth inhibition after 24 hrs by MTT assay; assay type: functional, cell-based; details: WM 266-4, 24 h
WM 266-4 [7] = experiment: Induction of apoptosis in human WM266.4 cells assessed as late apoptotic cells at 2 uM after 24 hrs by Annexin V-FITC/propidium iodide based flow cytometric analysis (reference value: 5.04 %); assay type: functional; how it was run: as §2
[8] = Induction of apoptosis in human WM1361 cells assessed as necrotic cells at 40 uM after 24 hrs by Annexin V-FITC/propidium iodide based flow cytometric analysis (reference value: 0.860 %); assay type: functional
[9] = Cell cycle arrest in human WM266.4 cells assessed as accumulation at S phase at 4 uM after 24 hrs by propidium iodide staining based FACS analysis (reference value: 29.03 to 29.51%); assay type: functional; details: WM 266-4; how it was run: as §1
WM 266-4 [10] = experiment: Induction of apoptosis in human WM266.4 cells assessed as necrotic cells at 4 uM after 24 hrs by Annexin V-FITC/propidium iodide based flow cytometric analysis (reference value: 0.435 %); assay type: functional; how it was run: as §2
[11] = Antiproliferative activity against human A375 cells assessed as cell growth inhibition after 24 hrs by MTT assay; assay type: functional, cell-based; details: A-375, 24 h
[12] = Induction of apoptosis in human WM1361 cells assessed as early apoptotic cells at 60 uM after 24 hrs by Annexin V-FITC/propidium iodide based flow cytometric analysis (reference value: 1.02 %); assay type: functional
WM 266-4 [13] = experiment: Induction of apoptosis in human WM266.4 cells assessed as viable cells at 8 uM after 24 hrs by Annexin V-FITC/propidium iodide based flow cytometric analysis (reference value: 92.9 %); assay type: functional; details: WM 266-4, 24 h, read-out: Activity; how it was run: as §2
WM 266-4 [14] = experiment: Induction of apoptosis in human WM266.4 cells assessed as necrotic cells at 8 uM after 24 hrs by Annexin V-FITC/propidium iodide based flow cytometric analysis (reference value: 0.435 %); assay type: functional; how it was run: as §2
WM 266-4 [15] = experiment: Induction of apoptosis in human WM266.4 cells assessed as early apoptotic cells at 2 uM after 24 hrs by Annexin V-FITC/propidium iodide based flow cytometric analysis (reference value: 1.60 %); assay type: functional; how it was run: as §2
[16] = Cell cycle arrest in human WM266.4 cells assessed as accumulation at G0/G1 phase at 4 uM after 24 hrs by propidium iodide staining based FACS analysis (reference value: 56.58 to 64.70%); assay type: functional; details: WM 266-4; how it was run: as §1
[17] = Induction of apoptosis in human WM1361 cells assessed as necrotic cells at 20 uM after 24 hrs by Annexin V-FITC/propidium iodide based flow cytometric analysis (reference value: 0.860 %); assay type: functional
WM 266-4 [18] = experiment: Induction of apoptosis in human WM266.4 cells assessed as viable cells at 2 uM after 24 hrs by Annexin V-FITC/propidium iodide based flow cytometric analysis (reference value: 92.9 %); assay type: functional; details: WM 266-4, 24 h, read-out: Activity; how it was run: as §2
[19] = Induction of apoptosis in human WM1361 cells assessed as late apoptotic cells at 60 uM after 24 hrs by Annexin V-FITC/propidium iodide based flow cytometric analysis (reference value: 2.96 %); assay type: functional
[20] = Induction of apoptosis in human WM1361 cells assessed as late apoptotic cells at 40 uM after 24 hrs by Annexin V-FITC/propidium iodide based flow cytometric analysis (reference value: 2.96 %); assay type: functional
[21] = target: Serine/threonine-protein kinase B-raf (Homo sapiens, UniProt P15056, V600E); experiment: Inhibition of human recombinant GST-tagged BRAF catalytic domain (416 to 766 residues) V600E mutant expressed in baculovirus expression system preincubated for 1 hr followed by human full length recombinant N-terminal His-tagged MEK1 substrate addition measured after 25 mins by gel electrophoresis method
[22] = Cell cycle arrest in human WM266.4 cells assessed as accumulation at G2/M phase at 4 uM after 36 hrs by propidium iodide staining based FACS analysis (reference value: 5.79 %); assay type: functional; details: WM 266-4
[23] = Induction of apoptosis in human WM1361 cells assessed as late apoptotic cells at 20 uM after 24 hrs by Annexin V-FITC/propidium iodide based flow cytometric analysis (reference value: 2.96 %); assay type: functional
[24] = Cell cycle arrest in human WM266.4 cells assessed as accumulation at G0/G1 phase at 2 uM after 24 hrs by propidium iodide staining based FACS analysis (reference value: 56.58 %); assay type: functional; details: WM 266-4; how it was run: as §1
[25] = Cell cycle arrest in human WM266.4 cells assessed as accumulation at G2/M phase at 2 uM after 24 hrs by propidium iodide staining based FACS analysis (reference value: 14.39 %); assay type: functional; details: WM 266-4; how it was run: as §1
[26] = Cell cycle arrest in human WM266.4 cells assessed as accumulation at S phase at 8 uM after 36 hrs by propidium iodide staining based FACS analysis (reference value: 29.51 %); details: WM 266-4
[27] = Induction of apoptosis in human WM1361 cells assessed as necrotic cells at 60 uM after 24 hrs by Annexin V-FITC/propidium iodide based flow cytometric analysis (reference value: 0.860 %); assay type: functional
WM 266-4 [28] = experiment: Induction of apoptosis in human WM266.4 cells assessed as DNA fragmentation up to 8 uM after 24 hrs by agarose gel electrophoresis; assay type: functional, cell-based
How it was run: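 DNA ladder assay: WM266-4 cells cultured at 37 °C for 24 h with 0, 2, 4 or 8 µM. DNA isolated and run on 2.0% agarose gel beside 2000 bp and 15000 bp markers. Untreated cells served as control.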

[29] = Cell cycle arrest in human WM266.4 cells assessed as accumulation at G0/G1 phase at 8 uM after 24 hrs by propidium iodide staining based FACS analysis (reference value: 56.58 %); assay type: functional; details: WM 266-4; how it was run: as §1
WM 266-4 [30] = experiment: Induction of apoptosis in human WM266.4 cells assessed as necrotic cells at 2 uM after 24 hrs by Annexin V-FITC/propidium iodide based flow cytometric analysis (reference value: 0.435 %); assay type: functional; how it was run: as §2
WM 266-4 [31] = experiment: Induction of apoptosis in human WM266.4 cells assessed as early apoptotic cells at 8 uM after 24 hrs by Annexin V-FITC/propidium iodide based flow cytometric analysis (reference value: 1.60 %); assay type: functional; how it was run: as §2
[32] = Cell cycle arrest in human WM266.4 cells assessed as accumulation at S phase at 8 uM after 24 hrs by propidium iodide staining based FACS analysis (reference value: 29.03 %); assay type: functional; details: WM 266-4; how it was run: as §1
WM 266-4 [33] = experiment: Induction of apoptosis in human WM266.4 cells assessed as early apoptotic cells at 4 uM after 24 hrs by Annexin V-FITC/propidium iodide based flow cytometric analysis (reference value: 1.60 %); assay type: functional; how it was run: as §2
[34] = Cell cycle arrest in human WM266.4 cells assessed as accumulation at S phase at 8 uM after 12 hrs by propidium iodide staining based FACS analysis (reference value: 29.51 %); details: WM 266-4
[35] = Induction of apoptosis in human WM1361 cells assessed as viable cells at 60 uM after 24 hrs by Annexin V-FITC/propidium iodide based flow cytometric analysis (reference value: 95.2 %); assay type: functional; details: WM1361, 24 h, read-out: Activity
[36] = Induction of apoptosis in human WM1361 cells assessed as viable cells at 20 uM after 24 hrs by Annexin V-FITC/propidium iodide based flow cytometric analysis (reference value: 95.2 %); assay type: functional; details: WM1361, 24 h, read-out: Activity
WM 266-4 [37] = experiment: Induction of apoptosis in human WM266.4 cells assessed as increase in apoptotic cells after 24 hrs by Annexin V-FITC/propidium iodide based flow cytometric analysis; assay type: functional, cell-based; how it was run: as §2
[38] = Cell cycle arrest in human WM266.4 cells assessed as accumulation at G2/M phase at 4 uM after 24 hrs by propidium iodide staining based FACS analysis (reference value: 5.79 to 14.39%); assay type: functional; details: WM 266-4; how it was run: as §1
[39] = Cell cycle arrest in human WM266.4 cells assessed as accumulation at G0/G1 phase at 8 uM after 36 hrs by propidium iodide staining based FACS analysis (reference value: 64.70 %); details: WM 266-4
[40] = Induction of apoptosis in human WM1361 cells assessed as viable cells at 40 uM after 24 hrs by Annexin V-FITC/propidium iodide based flow cytometric analysis (reference value: 95.2 %); assay type: functional; details: WM1361, 24 h, read-out: Activity
[41] = Induction of apoptosis in human WM1361 cells assessed as early apoptotic cells at 20 uM after 24 hrs by Annexin V-FITC/propidium iodide based flow cytometric analysis (reference value: 1.02 %); assay type: functional
WM 266-4 [42] = experiment: Induction of apoptosis in human WM266.4 cells assessed as late apoptotic cells at 8 uM after 24 hrs by Annexin V-FITC/propidium iodide based flow cytometric analysis (reference value: 5.04 %); assay type: functional; how it was run: as §2
[43] = Induction of apoptosis in human WM1361 cells assessed as early apoptotic cells at 40 uM after 24 hrs by Annexin V-FITC/propidium iodide based flow cytometric analysis (reference value: 1.02 %); assay type: functional
[44] = Antiproliferative activity against human WM1361 cells assessed as cell growth inhibition after 24 hrs by MTT assay; assay type: functional, cell-based; details: WM1361, 24 h
[45] = Cytotoxicity against human 293T cells assessed as cell growth inhibition after 24 hrs by MTT assay; assay type: toxicity, cell-based, HEK-293T
[46] = Cell cycle arrest in human WM266.4 cells assessed as accumulation at G2/M phase at 8 uM after 12 hrs by propidium iodide staining based FACS analysis (reference value: 5.79 %); details: WM 266-4

Sequence of Serine/threonine-protein kinase B-raf (P15056 2-766 V600E limits assumed): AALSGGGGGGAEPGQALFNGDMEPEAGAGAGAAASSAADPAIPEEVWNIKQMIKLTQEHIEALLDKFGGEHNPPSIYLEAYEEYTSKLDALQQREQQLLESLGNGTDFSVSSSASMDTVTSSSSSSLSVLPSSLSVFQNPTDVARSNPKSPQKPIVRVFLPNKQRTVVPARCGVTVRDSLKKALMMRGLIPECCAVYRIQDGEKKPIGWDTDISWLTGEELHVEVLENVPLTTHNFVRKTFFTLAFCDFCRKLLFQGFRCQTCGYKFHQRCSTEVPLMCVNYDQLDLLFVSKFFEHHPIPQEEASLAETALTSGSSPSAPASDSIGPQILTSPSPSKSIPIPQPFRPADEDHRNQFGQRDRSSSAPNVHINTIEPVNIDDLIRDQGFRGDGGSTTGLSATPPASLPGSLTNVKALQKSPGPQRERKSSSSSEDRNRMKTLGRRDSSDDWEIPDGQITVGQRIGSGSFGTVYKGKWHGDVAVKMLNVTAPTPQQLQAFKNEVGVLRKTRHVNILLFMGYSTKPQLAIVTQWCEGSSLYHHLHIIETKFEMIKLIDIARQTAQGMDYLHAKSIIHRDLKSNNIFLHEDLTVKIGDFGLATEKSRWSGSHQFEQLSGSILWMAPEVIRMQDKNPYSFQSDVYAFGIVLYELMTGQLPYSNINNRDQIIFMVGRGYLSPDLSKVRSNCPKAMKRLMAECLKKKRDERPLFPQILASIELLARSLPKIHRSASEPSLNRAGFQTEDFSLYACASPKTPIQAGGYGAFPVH

`O=c1oc2ccccc2c(N2CCN(C(c3ccccc3)c3ccccc3)CC2)c1CO` gave an Activity [1] of 21.6%, an Activity (WM 266-4 [2]) of 21.2% and an Activity [3] of 66.2%. It also gave an Activity [4] of 11.1%, a viability at 4 µM (WM 266-4 [5]) of 52.5% and an IC50 [6] of 1.35 µM. It also gave an Activity (WM 266-4 [7]) of 14.5%, an Activity [8] of 1.15% and an Activity [9] of 5.88%. It also gave an Activity (WM 266-4 [10]) of 1.88%, an IC50 [11] of 2.24 µM and an Activity [12] of 1.61%. For the same molecule, the viability at 8 µM (WM 266-4 [13]) was 37.1%, the Activity (WM 266-4 [14]) was 3.07% and the Activity (WM 266-4 [15]) was 13.4%. The Activity [16] was 76.4%, the Activity [17] was 1.36% and the viability at 2 µM (WM 266-4 [18]) was 67%. The Activity [19] was 5.29%, the Activity [20] was 5.11% and the IC50 [21] was 0.37 µM. The Activity [22] was 2.41%, the Activity [23] was 3.36% and the Activity [24] was 65.8%. For the same molecule, the Activity [25] was 12.6%, the Activity [26] was 8.26% and the Activity [27] was 1.31%. For the same molecule, the Activity (WM 266-4 [28]) was “Active”, the Activity [29] was 82.4% and the Activity (WM 266-4 [30]) was 5.06%. The Activity (WM 266-4 [31]) was 27.1%, the Activity [32] was 6.48% and the Activity (WM 266-4 [33]) was 24.4%. For the same molecule, the Activity [34] was 21.6%, the viability at 60 µM [35] was 91.8% and the viability at 20 µM [36] was 94.1%. The Activity (WM 266-4 [37]) was “Dose-dependent effect”, the Activity [38] was 7.56% and the Activity [39] was 89.3%. For the same molecule, the viability at 40 µM [40] was 92.9%, the Activity [41] was 1.16% and the Activity (WM 266-4 [42]) was 32.7%. The Activity [43] was 0.856%, the IC50 [44] was 21.1 µM and the CC50 at 24 h [45] was > 50 µM. It also gave an Activity [46] of 12.2%.

With `O=c1oc2ccccc2c(N2CCN(c3ccccc3)CC2)c1CO` the IC50 [6] was 16.6 µM, the IC50 [11] was 17.2 µM and the IC50 [21] was 8.93 µM. For the same molecule, the IC50 [44] was > 50 µM and the CC50 at 24 h [45] was > 50 µM.

Molecule `O=c1oc2ccccc2c(N2CCN(C(c3ccc(F)cc3)c3ccc(F)cc3)CC2)c1CO` has an IC50 [6] of 2.57 µM, an IC50 [11] of 3.16 µM and an IC50 [21] of 0.68 µM. The IC50 [44] was 29.4 µM and the CC50 at 24 h [45] was > 50 µM.
